Assay results taken from ChEMBL document CHEMBL2202989, “New adamantane phenylalkylamines with σ-receptor binding affinity and anticancer activity, associated with putative antagonism of neuropathic pain” (J Med Chem, 2012).

Assays:
Format in all cases: functional
BXPC-3 [1] = test: Induction of apoptosis in human BxPC3 cells assessed as cleaved caspase3 containing cells at 50 uM by antibody-based FACS analysis (reference value: 8.2 %)
BXPC-3 [2] = test: Induction of apoptosis in human BxPC3 cells assessed as healthy cells at 5 uM using annexin V/7-AAD by FACS analysis (reference value: 79 %)
PC-3 [3] = test: Cell cycle arrest in human PC3 cells assessed as accumulation at >G2/M phase at 0.5 uM after 24 hrs using propidium iodide staining by FACS analysis (reference value: 6 %)
BXPC-3 [4] = test: Cell cycle arrest in human BxPC3 cells assessed as accumulation at S phase at 50 uM after 24 hrs using propidium iodide staining by FACS analysis (reference value: 33 %)
Procedure, shortened: (§1)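 Cells were plated 24 h before treatment and exposed for 24 h at final 0.5, 5, 15 and 50 μM in 0.5% DMSO, against vehicle-treated controls. Cells were then trypsinised and fixed in cold ethanol for 3 h at 4 °C. They were stained in a mix of RNase (200 μg/mL) and PI (1 mg/mL) for 45 min at room temperature in the dark. Flow cytometry used 488 nm excitation and 10 000 gated cells. Phase percentages were assigned from DNA content.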

OVCAR-5 = test: Antitumor activity against human OVCAR5 cells xenografted in SCID mouse assessed as axillary metastasis at 55 mg/kg, ip administered 5 consecutive days in a week for two cycles measured after 2 cycles relative to control; settings: OVCAR-5, ip, route intraperitoneal, read-out: TGI
Procedure, shortened: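 SCID mice carried OVCAR5 xenografts (10^6 cells per inoculum), 16 mice (32 tumors) per group, with ip dosing in 5% Tween 80 from a tumor volume of about 100 mm3. Caliper volume was measured twice weekly and %ΔT/ΔC derived. At termination, primary tumors were weighed and secondary metastases were scored at axillary and bone sites (n = 7−8). Two-tailed t test.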

BXPC-3 [5] = test: Induction of apoptosis in human BxPC3 cells assessed as cleaved caspase3 containing cells at 5 uM by antibody-based FACS analysis (reference value: 8.2 %)
PC-3 [6] = test: Antitumor activity against human PC3 cells xenografted in SCID mouse assessed as bone metastasis at 55 mg/kg, ip administered 5 consecutive days in a week for two cycles measured after 2 cycles relative to control; settings: route intraperitoneal
Procedure, shortened: (§2)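 PC3 xenografts were grown in SCID mice (10^6 cells per inoculum), 14 mice (28 tumors) per group, dosed ip from about 100 mm3. The test agent was given in 5% Tween 80; paclitaxel was given in Cremophor diluted in saline, with a vehicle of 1:1 ethanol/Cremophor diluted 1:3 in saline. Volume and %ΔT/ΔC were derived from caliper readings twice weekly. Occurrence of primary tumors and of axillary and bone metastases was scored (n = 7). Two-tailed t test.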

PC-3 [7] = test: Induction of apoptosis in human PC3 cells assessed as late apoptosis at 5 uM using annexin V/7-AAD by FACS analysis (reference value: 3 %)
IGROV-1 [8] = test: Induction of apoptosis in human IGROV1 cells assessed as cleaved caspase3 containing cells at 0.5 uM by antibody-based FACS analysis (reference value: 3.9 %)
IGROV-1 [9] = test: Induction of apoptosis in human IGROV1 cells assessed as healthy cells at 0.5 uM using annexin V/7-AAD by FACS analysis (reference value: 86 %)
PC-3 [10] = test: Induction of apoptosis in human PC3 cells assessed as late apoptosis at 15 uM using annexin V/7-AAD by FACS analysis (reference value: 3 %)
Procedure, shortened: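 Cells plated 24 h before treatment, then exposed 24 h to 0.5, 5, 15 or 50 μM compound (final DMSO 0.5%); vehicle controls included. Cells scraped and stained with annexin V-FITC and 7-AAD for 15 min on ice in the dark. Flow cytometry with 488 nm excitation, 10,000 gated cells. Early apoptosis was annexin V+/7-AAD−, late was annexin V+/7-AAD+.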

BXPC-3 [11] = test: Cell cycle arrest in human BxPC3 cells assessed as accumulation at G2 phase at 5 uM after 24 hrs using propidium iodide staining by FACS analysis (reference value: 12 %); procedure, shortened: as §1
IGROV-1 [12] = test: Cell cycle arrest in human IGROV1 cells assessed as accumulation at sub G1 phase at 50 uM after 24 hrs using propidium iodide staining by FACS analysis (reference value: 4 %)
BXPC-3 [13] = test: Cell cycle arrest in human BxPC3 cells assessed as accumulation at >G2/M phase at 50 uM after 24 hrs using propidium iodide staining by FACS analysis (reference value: 6 %); procedure, shortened: as §1
PC-3 [14] = test: Antitumor activity against human PC3 cells xenografted in SCID mouse assessed as primary tumor occurrence at 55 mg/kg, ip administered 5 consecutive days in a week for two cycles measured after 2 cycles relative to control; settings: route intraperitoneal; procedure, shortened: as §2
BXPC-3 [15] = test: Induction of apoptosis in human BxPC3 cells assessed as cleaved caspase3 containing cells at 0.5 uM by antibody-based FACS analysis (reference value: 8.2 %)
IGROV-1 [16] = test: Cell cycle arrest in human IGROV1 cells assessed as accumulation at S phase at 0.5 uM after 24 hrs using propidium iodide staining by FACS analysis (reference value: 29 %)
U-251 = test: Growth inhibition of human U251 cells after 48 hrs by SRB assay; settings: U-251, 48 h
Procedure, shortened: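 Cells grown in RPMI 1640 with 5% heat-inactivated FCS, 2 mM L-glutamine and antibiotics, 37 °C, 5% CO2. Seeded at 3500–30000 cells/well and left 24 h before dosing. DMSO solutions added at 10-fold dilutions from 100 to 0.01 μM for 48 h. Cells TCA-fixed and SRB-stained, absorbance read at 540 nm; GI50 derived against the time-zero plate.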

BXPC-3 [17] = test: Cell cycle arrest in human BxPC3 cells assessed as accumulation at >G2/M phase at 15 uM after 24 hrs using propidium iodide staining by FACS analysis (reference value: 6 %); procedure, shortened: as §1
PC-3 [18] = test: Antitumor activity against human PC3 cells xenografted in SCID mouse assessed as axillary metastasis at 55 mg/kg, ip administered 5 consecutive days in a week for two cycles measured after 2 cycles relative to control; settings: route intraperitoneal; procedure, shortened: as §2
IGROV-1 [19] = test: Induction of apoptosis in human IGROV1 cells assessed as healthy cells at 5 uM using annexin V/7-AAD by FACS analysis (reference value: 86 %)
IGROV-1 [20] = test: Cell cycle arrest in human IGROV1 cells assessed as accumulation at G1 phase at 0.5 uM after 24 hrs using propidium iodide staining by FACS analysis (reference value: 27 %); procedure, shortened: as §1
PC-3 [21] = test: Induction of apoptosis in human PC3 cells assessed as cleaved caspase3 containing cells at 5 uM by antibody-based FACS analysis (reference value: 3.2 %)
IGROV-1 [22] = test: Induction of apoptosis in human IGROV1 cells assessed as late apoptosis at 50 uM using annexin V/7-AAD by FACS analysis (reference value: 5 %)
PC-3 [23] = test: Induction of apoptosis in human PC3 cells assessed as healthy cells at 5 uM using annexin V/7-AAD by FACS analysis (reference value: 91 %)

**Q.** How did the Activity (BXPC-3 [1]) turn out when CN1CCN(CCCc2ccc(C(c3ccccc3)C34CC5CC(CC(C5)C3)C4)cc2)CC1 (configuration not stated) was run?
**A.** 4.8%

**Q.** And the Activity (BXPC-3 [2])?
**A.** 77%

**Q.** And the Activity (PC-3 [3])?
**A.** 7%

**Q.** What about the Activity (BXPC-3 [4]) of the same compound?
**A.** 33%

**Q.** And the inhibition in vivo at 55 mg/kg (OVCAR-5)?
**A.** 25%

**Q.** What about the Activity (BXPC-3 [5]) of the same compound?
**A.** 4%

**Q.** And the Activity (PC-3 [6])?
**A.** 43%

**Q.** What about the Activity (PC-3 [7]) of the same compound?
**A.** 2%

**Q.** And the Activity (IGROV-1 [8])?
**A.** 4.2%

**Q.** What about the Activity (IGROV-1 [9]) of the same compound?
**A.** 89%

**Q.** And the Activity (PC-3 [10])?
**A.** 7%

**Q.** And the Activity (BXPC-3 [11])?
**A.** 10%

**Q.** And the Activity (IGROV-1 [12])?
**A.** 18%

**Q.** What about the Activity (BXPC-3 [13]) of the same compound?
**A.** 4%

**Q.** What about the Activity (PC-3 [14]) of the same compound?
**A.** 100%

**Q.** What about the Activity (BXPC-3 [15]) of the same compound?
**A.** 4%

**Q.** What about the Activity (IGROV-1 [16]) of the same compound?
**A.** 26%

**Q.** And the GI50 (U-251)?
**A.** 3.62 µM

**Q.** And the TGI (U-251)?
**A.** 5.93 µM

**Q.** What about the CC50 (U-251; read-out: LC50 (the source's name)) of the same compound?
**A.** 0.00824 µM

**Q.** And the Activity (BXPC-3 [17])?
**A.** 5%

**Q.** What about the Activity (PC-3 [18]) of the same compound?
**A.** 0%

**Q.** And the Activity (IGROV-1 [19])?
**A.** 83%

**Q.** What about the Activity (IGROV-1 [20]) of the same compound?
**A.** 25%

**Q.** And the Activity (PC-3 [21])?
**A.** 2%

**Q.** What about the Activity (IGROV-1 [22]) of the same compound?
**A.** 25%

**Q.** And the Activity (PC-3 [23])?
**A.** 92%
